Series [1] concerns the target Serine/threonine-protein kinase PLK3 (Homo sapiens) (UniProt Q9H4B4). Description: Binding affinity to PlK3-PBD (unknown origin) using 5-carboxyfluorescein-Ahx-GPLATS-pT-PKNG as substrate measured after 30 min by fluorescence polarization assay. Summed up:
(§1)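 Competitive fluorescence polarization. E. coli-purified PBD used at its EC85 with 10 nM (final) 5-carboxyfluorescein-labelled phosphopeptide: GPMQTS-pT-PKNG probe for Plk2, GPLATS-pT-PKNG probe for Plk3. Buffer was 10 mM Tris-Cl pH 8.0, 1 mM EDTA, 50 mM NaCl, 0.01% NP-40, with test peptide over a concentration range. Polarization read 30 min after mixing. Three independent experiments.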

Another series has as its system HeLa. Put plainly: Antiproliferative activity against human HeLa cell assessed as viable cells measured after 2 days by MTS assay. To be noted: time 2.0 day. Format: functional, cell-based. The gist of the method: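 HeLa cells, asynchronously growing, seeded at 2000 cells/100 μL in triplicate. Compound added for 24 h, then medium replaced and compound given for another 24 h (48 h continuous). MTS reagent added for 1–4 h at 37 °C, 5% CO2. Absorbance read at 490 nm. Three independent experiments, mean relative signal with s.d.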

Series [2] addresses Serine/threonine-protein kinase PLK2 (Homo sapiens) (UniProt Q9NYY3). Description: Binding affinity to PlK2-PBD (unknown origin) using 5-carboxyfluorescein-Ahx-GPMQTS-pT-PKNG as substrate measured after 30 min by fluorescence polarization assay. Summed up: as §1
A short description of series [3]: Drug uptake in Wistar rat administered iv measured after 5 to 30 mins by PET imaging analysis. To be noted: in vivo, time 5-30 min. Type of series: ADME, organism-based.

Molecules are shown by their SMILES. Activity calls are given as the source filed them. The calls are words filed in the database; no cut-off is given here. Where a SMILES comes first, the peptide text is derived from it. [ ]: non-standard residue; d: D form. pT = C[C@@H](OP(=O)(O)O)[C@H](N)C(=O)O

Chain of Serine/threonine-protein kinase PLK2 (Homo sapiens) (Q9NYY3 whole entry, looked up): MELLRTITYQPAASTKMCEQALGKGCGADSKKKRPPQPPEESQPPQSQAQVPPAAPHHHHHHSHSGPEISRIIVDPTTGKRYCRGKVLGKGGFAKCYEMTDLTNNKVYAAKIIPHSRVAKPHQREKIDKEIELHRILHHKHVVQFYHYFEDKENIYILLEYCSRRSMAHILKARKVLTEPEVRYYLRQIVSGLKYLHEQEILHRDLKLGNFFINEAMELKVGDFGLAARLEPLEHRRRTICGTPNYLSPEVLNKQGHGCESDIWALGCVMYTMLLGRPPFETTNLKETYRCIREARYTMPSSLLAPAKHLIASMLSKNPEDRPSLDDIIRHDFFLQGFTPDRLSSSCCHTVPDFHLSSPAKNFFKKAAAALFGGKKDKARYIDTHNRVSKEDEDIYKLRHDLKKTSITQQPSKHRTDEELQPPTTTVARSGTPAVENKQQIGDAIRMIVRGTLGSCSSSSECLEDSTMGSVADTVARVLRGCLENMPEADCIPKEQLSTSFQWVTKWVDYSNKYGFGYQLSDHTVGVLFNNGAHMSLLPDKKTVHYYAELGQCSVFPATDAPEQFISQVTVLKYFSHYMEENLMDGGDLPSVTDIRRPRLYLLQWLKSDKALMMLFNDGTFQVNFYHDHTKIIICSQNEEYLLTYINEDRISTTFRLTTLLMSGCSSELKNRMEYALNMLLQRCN
Chain of Serine/threonine-protein kinase PLK3 (Homo sapiens) (Q9H4B4 whole entry, looked up): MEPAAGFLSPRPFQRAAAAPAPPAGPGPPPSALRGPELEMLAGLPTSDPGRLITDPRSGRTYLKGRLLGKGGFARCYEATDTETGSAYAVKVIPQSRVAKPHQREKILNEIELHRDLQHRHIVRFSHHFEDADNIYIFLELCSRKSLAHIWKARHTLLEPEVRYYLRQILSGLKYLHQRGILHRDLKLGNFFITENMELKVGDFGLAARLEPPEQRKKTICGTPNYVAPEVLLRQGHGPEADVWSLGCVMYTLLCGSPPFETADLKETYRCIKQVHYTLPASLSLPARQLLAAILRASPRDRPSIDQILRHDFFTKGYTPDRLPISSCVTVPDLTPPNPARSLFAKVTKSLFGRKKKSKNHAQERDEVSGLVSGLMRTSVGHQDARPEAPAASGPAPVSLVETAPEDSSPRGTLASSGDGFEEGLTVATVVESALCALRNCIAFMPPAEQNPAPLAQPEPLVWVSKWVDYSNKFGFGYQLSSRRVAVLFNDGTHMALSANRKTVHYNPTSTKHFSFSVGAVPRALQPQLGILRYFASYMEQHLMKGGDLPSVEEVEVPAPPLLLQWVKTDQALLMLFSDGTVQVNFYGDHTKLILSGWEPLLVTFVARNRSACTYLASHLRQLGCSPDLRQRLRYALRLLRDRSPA

For the compound `COC(=O)[C@H](CC(C)C)NC(=O)[C@@H]1CC[C@H]2OCCNC(=O)CC[C@H](NC(=O)c3cc(OCC(C)C)cc(OCC(C)C)c3)C(=O)N[C@@H](CO)C(=O)N[C@@H]([C@@H](C)OP(=O)(O)O)C(=O)N21`, the outcome in series [1] and in series [2] was inactive. The outcome with HeLa was Active.
Take `COC(=O)[C@H](CC(C)C)NC(=O)[C@@H]1CCCN1C(=O)[C@@H](NC(=O)[C@H](CO)NC(=O)[C@H](CCC(N)=O)NC(=O)[C@H](CCSC)NC(=O)[C@@H]1CCCN1)[C@@H](C)OP(=O)(O)O` (H-PMQS[pT]PL-OMe): the Drug uptake entry in series [3] is “Not Active”.

For the origin of these results see ChEMBL document CHEMBL5042523, “Novel Macrocyclic Peptidomimetics Targeting the Polo-Box Domain of Polo-Like Kinase 1” (J Med Chem, 2022).
